According to publication PMC5395284 (Journal of Experimental Pharmacology, 2017):

Key:
[1] = assay type: in vivo, Wistar rat
Wistar rat brain = assay: Brain neurotransmitter levels; assay type: in vivo; details: 4 weeks treatment
Outline: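 Wistar rats on high-fat diet for up to 4 weeks, caged ≤6 per cage at 25°C±2°C. Groups: control, oral SSRI test compound 20 mg/kg b.w., statin test compound 40 mg/kg b.w., or both, for 4 weeks. Brain (100 mg) homogenized in 1 mL 0.1 M perchloric acid with 0.05% EDTA, centrifuged 18,000 rpm, 10 min, 4°C. Mean±SD, n=6; p<0.05 versus lipid control.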

[2] = test system: hyperlipidemic Wistar rats; assay: Plasma lipid levels; assay type: in vivo, Wistar rat; details: 4 weeks treatment; for reduction in total cholesterol level: plasma, in comparison to lipid control
[3] = assay type: in vivo, Wistar rat; remark: listed apart in the source
[4] = after 2-week dosing of FLX; cited from earlier work
[5] = STT+FLX compared to STT monotherapy
[6] = STT+FLX for 4 weeks compared to STT-alone treatment

## CNCCC(Oc1ccc(C(F)(F)F)cc1)c1ccccc1 (stereo not drawn) [FLX, fluoxetine]
[1]; after multiple-dose administration
  accumulation in the brain relative to plasma: multifold higher
Wistar rat brain; mean±SD, n=6
  brain concentration of 5-hydroxytryptamine (5HT): 0.62 ± 0.15 µg/g
  brain concentration of dopamine: 1.48 ± 0.14 µg/g
Wistar rat brain; versus control
  effect on brain level of HIAA: failed to alter
[2]; versus lipid control
  effect on plasma triglyceride level: failed to produce any significant effect
[2]
  reduction in total cholesterol level: 16.3%

## CCC(C)(C)C(=O)O[C@H]1C[C@@H](C)C=C2C=C[C@H](C)[C@H](CC[C@@H](O)C[C@@H](O)CC(=O)O)[C@H]21 [STA, simvastatin acid]
[3]; [5]
  reduction in bioavailability (AUC0−∞) in plasma: 36%

## CCC(C)(C)C(=O)O[C@H]1C[C@@H](C)C=C2C=C[C@H](C)[C@H](CC[C@@H]3C[C@@H](O)CC(=O)O3)[C@H]21 [STT, simvastatin]
[1]; [5]
  percentage increase in AUC0−t in brain: 79%
Wistar rat brain; mean±SD, n=6
  brain concentration of 5-hydroxytryptamine (5HT): 0.45 ± 0.14 µg/g
Wistar rat brain; versus control
  effect on brain level of HIAA: unaffected
  effect on brain level of dopamine: unaffected
[2]; versus lipid control
  effect on plasma HDL level: increase in plasma HDL level
  effect on plasma triglyceride level: significant reduction
[2]
  reduction in total cholesterol level: 41.6%
[3]; [6]
  increase in AUC in plasma: 41.6%
  increase in Cmax in plasma: 57.9%

## COc1ccc2c(c1)[C@]13CCCC[C@@H]1[C@H](C2)N(C)CC3 [dextromethorphan]
[4]
  increase in bioavailability: 27 fold

## COc1ccc2[nH]c([S+]([O-])Cc3ncc(C)c(OC)c3C)nc2c1 (stereo not drawn) [omeprazole]
[4]
  increase in bioavailability: 7.1 fold
